# High-throughput results as filed in PubChem BioAssay.
# The list is not random: actives were taken first. Their share in the collection is about 2.9%.
# S100A4 inh HTS – S100A4-myosin IIA interaction inhibition; inhibition, % at 10.7 µM; AID 652163; S100A4/TAMRA-MyoIIA peptide fluorescence polarization; actives 0.14% (n = 360,000);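 active = mean inhibition of at least 70% across replicates, with every replicate also reaching that level; inconclusive = mean inhibition reaches 70% but some replicates fall short; inactive = mean inhibition below 70%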
# Target sequence (P26447 whole entry, looked up): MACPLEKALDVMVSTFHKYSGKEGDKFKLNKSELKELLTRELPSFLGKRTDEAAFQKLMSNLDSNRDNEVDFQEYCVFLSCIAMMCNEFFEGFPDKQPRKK
#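 Material: S100A4 monomer protein | Medium: HEPES pH 7.2 with CaCl2, KCl, NaCl, DTT, Triton | Reagent: Labelled myosin peptide probe, 5 nM | Doses: One dose per compound | Times: 5 min incubation before reading | Benchmarks: Neutral control DMSO, positive control TFP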
# ERAP1 inh – ERAP1 (human) enzyme inhibition | Q9NZ08 | recombinant ERAP1, Leu-AMC fluorescence, 60 min | inhibition, % at 10.7 µM | actives 0.15% (n = 340,000);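 active = mean replicate inhibition of at least 30%, or all replicates individually reaching that 30% level; inactive = mean below 30% and not every replicate reaching it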;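 note: 0% = neutral control wells and 100% = L-leucinethiol positive control wells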
# CAL PDZ FP-1 – CAL PDZ (human) peptide binding inhibition | inhibition, % at 24.9 µM | purified CAL PDZ, TMR-peptide fluorescence polarization, 1 h | actives 0.92% (n = 300,000) | Q9HD26;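 active = mean inhibition of at least 30% with at least half of replicates also reaching 30%; inconclusive = no clear call, values can overlap the other calls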;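 note: 0% = DMSO neutral control and 100% = excess unlabeled competitor peptide PRC23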
# DENV2 CPE rescue – inhibitors of DENV2 cytopathic effect; DENV2-infected cells, cytopathic effect rescue, plate reader; CPE inhibition, % at 9.99 µM; actives 1.7% (n = 350,000); in the data active = CPE inhibition above about 20%, passing the limit was not always enough; inconclusive = no clear call, values can overlap the other calls; tested in BHK-21 cells;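 note: 0% = median of neutral control wells and 100% = median of positive control wells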
# SIRT5 block – inhibitors of human sirtuin-5 desuccinylase; Q9NXA8; Purified SirT5, succinyl-peptide AMC, trypsin-coupled fluorescence; inhibition, % at 15 µM; actives 1.1% (n = 330,000); in the data active = inhibition above about 15%; inconclusive = no clear call, values can overlap the other calls
# Target sequence (Q9NXA8 whole entry, looked up): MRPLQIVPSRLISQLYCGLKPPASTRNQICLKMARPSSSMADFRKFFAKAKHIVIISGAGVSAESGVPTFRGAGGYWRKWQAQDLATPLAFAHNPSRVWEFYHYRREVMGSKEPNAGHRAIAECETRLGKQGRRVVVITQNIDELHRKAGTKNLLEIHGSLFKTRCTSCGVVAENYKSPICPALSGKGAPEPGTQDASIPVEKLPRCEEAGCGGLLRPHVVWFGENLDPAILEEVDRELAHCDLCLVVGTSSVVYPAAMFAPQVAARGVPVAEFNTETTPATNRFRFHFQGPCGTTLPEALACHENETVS
# CAL PDZ FP-2 – blocks peptide binding to human CAL PDZ domain. Q9HD26. purified CAL PDZ, TMR-peptide fluorescence polarization, 1 h. inhibition, % at 20 µM. actives 0.02% (n = 330,000). AID 504414;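 active = highest replicate inhibition of at least 40%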;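 note: plate controls were DMSO neutral control wells for no effect and unlabeled competitor peptide control wells for full effect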
#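 Test system: purified CerCALP PDZ construct; Compound dosing: one concentration, 20 µM compound; Also added: TMR-labelled reporter peptide T*-PRC34 bound in PDZ groove; Read-out: inhibition from polarization loss; Controls: unlabelled peptide and DMSO controls; Signal: FP readout, S and P plane fluorescence; Incubation: 1 h at RT.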
# Starred values were filed as active, the others as inactive; ? = inconclusive; . = not tested or not shown.
SMILES,S100A4 inh HTS,ERAP1 inh,CAL PDZ FP-1,DENV2 CPE rescue,SIRT5 block,CAL PDZ FP-2
C[C@@H]1CN([C@H](C)CO)C(=O)c2cc(NC(=O)c3ccncc3)ccc2O[C@@H](C)CCCCO[C@@H]1CN(C)Cc1ccc(C(=O)O)cc1,3,2,.,-1,-2,.
Cc1ccc(OC(=O)N(C)C[C@@H]2OCc3ccccc3-c3ccccc3C(=O)N([C@H](C)CO)C[C@H]2C)cc1,9,-1,.,-4,.,.
CN1CCN(C(=O)C[C@@H]2CC[C@H]3[C@@H](COC[C@H](O)CN3C(=O)C3CCCC3)O2)CC1,-54,3,.,76*,0,.
CCCNC(=O)C[C@H]1C[C@H]2c3cc(NS(C)(=O)=O)ccc3O[C@H]2[C@H](CO)O1,5,1,.,-2,-13,.
Cc1cccc(N2CCN(C(=O)c3ccc(NC4=NC5CS(=O)(=O)CC5S4)cc3)CC2C)c1 (centres undefined),2,-2,93*,-3,-1,0
COc1ccc(NS(=O)(=O)c2cccc(C(=O)NCC(c3ccc(OC)cc3)N3CCCCC3)c2)cc1 (centres undefined),-3,-3,.,-1,1,-2
O=C(C[C@H]1C[C@H]2c3cc(NC(=O)Nc4ccccc4)ccc3O[C@H]2[C@@H](CO)O1)NCc1ccncc1,4,1,.,-12,18*,.
CC=Cc1ccc2n(c1=O)C[C@@H]1[C@@H](CO)[C@H](C(=O)Nc3ccc(-c4ccccc4)cc3)[C@H]2N1CC (mixture of isomers),7,0,.,7,.,.
C[C@@H]1CCCCO[C@@H](CN(C)C(=O)CCC(F)(F)F)[C@H](C)CN([C@@H](C)CO)C(=O)c2cc(NC(=O)NC3CCCCC3)ccc2O1,0,0,.,-6,3,.
COc1ccccc1-c1cn(CC[C@@H]2CC[C@H](NC(=O)Cc3ccccn3)[C@H](CO)O2)nn1,-11,3,.,40*,-2,.
Cc1noc(C)c1S(=O)(=O)N(C)C[C@@H]1OCCCC[C@H](C)Oc2ccc(NC(=O)Nc3ccc(F)cc3)cc2C(=O)N([C@H](C)CO)C[C@@H]1C,-7,0,.,7,-2,.
COC(=O)c1ccc2nc(-c3ccco3)c(Cc3ccccc3)n2c1,-2,6,.,5,-1,.
CCCN1[C@H](C(=O)N(C)C)[C@@H](CO)[C@@H]2Cn3c(ccc(/C=C/c4ccccc4)c3=O)[C@@H]21,-15,0,.,56*,-6,.
C[C@H](CO)N1C[C@H](C)[C@H](CN(C)S(=O)(=O)c2ccc(C(F)(F)F)cc2)OCc2ccccc2-c2ccccc2C1=O,-1,2,.,33*,8,.
CC=Cc1ccc2n(c1=O)C[C@H]1[C@H](CO)[C@@H](C(=O)N3CCc4ccccc4C3)N(C(=O)C3CCC3)[C@@H]21 (mixture of isomers),-5,-1,.,62*,-1,.
Cc1cc(S(=O)(=O)Nc2ccc(C(=O)NCC3(N(C)C)CCCCC3)cc2)ccc1F,-20,-2,0,6,1,-2
CCOc1cc(N2CCOCC2)c(OCC)cc1NC(=O)CN1CCCC1,.,.,94*,.,.,-1
CCCNC(=O)N1C[C@H](O)COC[C@@H]2O[C@@H](CC(=O)N3CCOCC3)CC[C@H]21,7,-1,.,108*,0,.
CCCC(O)C#Cc1cnc2c(c1)C(=O)N([C@H](C)CO)C[C@H](C)[C@H](CN(C)Cc1cccc(C)c1)O2 (some centres undefined),7,1,.,5,-9,.
COc1ccc2c3c(n(C)c2c1)[C@@H](CO)N(Cc1ccccc1)CC31CCN(C(=O)Nc2cccc(F)c2)CC1,13,4,.,15,-3,.
CCCN1C[C@H](C)[C@@H](OC)CN(C)C(=O)c2cc(NC(=O)NC3CCCCC3)ccc2OC[C@H]1C,6,-1,.,2,4,.
CN1c2ccc(-c3ccccc3F)cc2[C@@H]2[C@@H](CCN2C(=O)c2cccc(F)c2)[C@@H]1CO,.,.,.,76*,.,.
O=C(NCCc1ccncc1)[C@@H]1[C@@H](CO)[C@@H]2Cn3c(ccc(-c4cccc(F)c4)c3=O)[C@H]1N2,12,1,.,85*,-34,.
C[C@@H]1CCCCO[C@H](CN(C)S(=O)(=O)c2ccccc2)[C@H](C)CN([C@H](C)CO)C(=O)c2cc(NS(C)(=O)=O)ccc2O1,8,-2,.,-7,1,.
O=C(CN1CCN(c2ccccc2F)CC1)NC(=O)NCc1ccco1,1,0,44*,1,-2,0
SMILES,S100A4 inh HTS,ERAP1 inh,CAL PDZ FP-1,DENV2 CPE rescue,SIRT5 block,CAL PDZ FP-2
CN(C(=O)c1cccc(NC(=O)Cc2ccc(NC(=O)C3CCN(C(=O)C4CC4)CC3)cc2)c1)C1CCC1,-7,.,-1,10,-4,0
COC(=O)c1ccc2nc(-c3ccc(F)cc3)c(Cc3ccccc3OC)n2c1,-7,-3,.,50*,14,.
CO[C@H]1CN(C)C(=O)c2cc(NC(=O)Nc3ccccc3F)ccc2OC[C@H](C)N(C(C)=O)C[C@H]1C,3,-2,.,21*,0,.
COc1ccc(N2CCN(Cc3nc4c(c(=O)[nH]c(=O)n4C)n3CCCc3ccccc3)CC2)cc1,.,.,.,.,.,-2
CCC1CCC2(CC1)NC(=O)N(CC(=O)Nc1ccc(OC)c(Cl)c1)C2=O (centres undefined),5,0,81*,-3,-2,0
O=C(Cc1cccnc1)N1CC[C@H]2[C@H](CO)Nc3ccc(C#Cc4cccc(F)c4)cc3[C@H]21,39,-1,.,62*,1,.
COc1ccc2c3c([nH]c2c1)[C@@H](CO)N(Cc1ccccc1OC)CC31CN(C)C1,11,51*,.,-6,.,.
COc1ccc(CNC(=O)C[C@@H]2CC[C@H]3[C@@H](COc4ccc(NC(=O)C5CC5)cc4C(=O)N3C)O2)cc1,-3,-1,.,?,0,.
O=C(COC(=O)c1cccc(S(=O)(=O)Nc2ccc(F)cc2)c1)NCCN1C(=O)CSC1=O,-4,-1,-5,5,17*,-3
COc1ccccc1S(=O)(=O)N[C@@H]1C=C[C@@H](CC(=O)NCc2cc(F)cc(F)c2)O[C@H]1CO,7,3,.,-7,-4,.
c1ccc(COc2cccc(-c3cc4nc(NCCc5ccncc5)ccn4n3)c2)cc1,3,5,.,7,19*,.
C[C@H]1CN([C@@H](C)CO)C(=O)c2cc(Br)cnc2O[C@@H]1CN(C)C(=O)Nc1ccc(F)cc1,0,.,.,2,-2,.
COc1ccc2c3c(n(C)c2c1)[C@@H](CO)N(C(=O)C1CCCCC1)CC31CCN(C(=O)c2ccncc2)CC1,1,-2,.,42*,.,.
CN(C)CC#Cc1ccc([C@@H]2[C@@H](CO)N3CCCCN(C(=O)CN(C)C)C[C@H]23)cc1,7,2,.,?,25*,.
CC1CCC(C(C)C)C(OCC(O)CNC(C)(C)C)C1 (centres undefined),2,6,80*,-4,-3,0
Cc1ccc(NC(=O)COC(=O)CNC(=O)C2CCCCC2)cc1S(=O)(=O)N(C)C,33,-1,-4,-4,.,0
CC(=C/c1ccccc1)/C=N/Nc1nc(N2CCCCC2)nc(N2CCCCC2)n1,2,2,-2,64*,-2,-1
C[C@@H]1CN([C@H](C)CO)C(=O)c2cc(NS(=O)(=O)c3cccs3)ccc2O[C@@H](C)CCCCO[C@@H]1CN(C)C(=O)Cc1ccccc1,-1,1,.,-3,-5,.
COC(=O)c1ccc(/C=N/NC(=O)CNc2cccc(C)c2)cc1,0,5,4,-2,24*,0
CO[C@H]1CN(C)C(=O)c2ccc(NC(=O)c3ccccc3)cc2OC[C@@H](C)N(C(=O)CN(C)C)C[C@@H]1C,4,-5,.,28*,0,.
